Data from paper PMC3424002 (ACS medicinal chemistry letters, 2012).
“Also recorded” adds a separate entry of the source.

How the values were obtained:
mice [1] = assay: Novel open-field test; format: in vivo, mouse; conditions: for locomotor activity / amount of time spent in the center of the novel open-field: i.p. 15 minutes prior to testing; for locomotor activity: Figure 3A; for amount of time spent in the center of the novel open-field: Figure 3B
In short: (§1)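 Mice received test compound by ip injection 15 min before testing, with each compound compared against its own within-group vehicle cohort. Compounds were suspended in 2% ethanol, 10% Tween 80 and water; one reference NAM was instead dissolved in saline. Prototypical mGluR5 NAMs served as positive controls. There were 10–12 mice per dose, and data are means ± SEM analysed by one-way ANOVA with Bonferroni post hoc test.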

mice [2] = assay: Mouse models of anxiety-like behaviors; format: in vivo; conditions: for doses giving statistically significant effects consistent with anxiolysis: i.p., open-field and light-dark box tests
mice [3] = assay: Light-dark box test; format: in vivo, mouse; conditions: i.p. 15 minutes prior to testing; for proportion of time spent in the light compartment: Figure 3C; for number of compartment transitions: Figure 3D
In short: as §1

mGluR5 [4] = target: mGluR5 (Rattus norvegicus, UniProt P31424); assay: Displacement of [3H]1; format: binding; conditions: ratio of Ki values versus 1 (MPEP)
mGluR5 (Rattus norvegicus, UniProt P31424), sequence (P31424 21-1203): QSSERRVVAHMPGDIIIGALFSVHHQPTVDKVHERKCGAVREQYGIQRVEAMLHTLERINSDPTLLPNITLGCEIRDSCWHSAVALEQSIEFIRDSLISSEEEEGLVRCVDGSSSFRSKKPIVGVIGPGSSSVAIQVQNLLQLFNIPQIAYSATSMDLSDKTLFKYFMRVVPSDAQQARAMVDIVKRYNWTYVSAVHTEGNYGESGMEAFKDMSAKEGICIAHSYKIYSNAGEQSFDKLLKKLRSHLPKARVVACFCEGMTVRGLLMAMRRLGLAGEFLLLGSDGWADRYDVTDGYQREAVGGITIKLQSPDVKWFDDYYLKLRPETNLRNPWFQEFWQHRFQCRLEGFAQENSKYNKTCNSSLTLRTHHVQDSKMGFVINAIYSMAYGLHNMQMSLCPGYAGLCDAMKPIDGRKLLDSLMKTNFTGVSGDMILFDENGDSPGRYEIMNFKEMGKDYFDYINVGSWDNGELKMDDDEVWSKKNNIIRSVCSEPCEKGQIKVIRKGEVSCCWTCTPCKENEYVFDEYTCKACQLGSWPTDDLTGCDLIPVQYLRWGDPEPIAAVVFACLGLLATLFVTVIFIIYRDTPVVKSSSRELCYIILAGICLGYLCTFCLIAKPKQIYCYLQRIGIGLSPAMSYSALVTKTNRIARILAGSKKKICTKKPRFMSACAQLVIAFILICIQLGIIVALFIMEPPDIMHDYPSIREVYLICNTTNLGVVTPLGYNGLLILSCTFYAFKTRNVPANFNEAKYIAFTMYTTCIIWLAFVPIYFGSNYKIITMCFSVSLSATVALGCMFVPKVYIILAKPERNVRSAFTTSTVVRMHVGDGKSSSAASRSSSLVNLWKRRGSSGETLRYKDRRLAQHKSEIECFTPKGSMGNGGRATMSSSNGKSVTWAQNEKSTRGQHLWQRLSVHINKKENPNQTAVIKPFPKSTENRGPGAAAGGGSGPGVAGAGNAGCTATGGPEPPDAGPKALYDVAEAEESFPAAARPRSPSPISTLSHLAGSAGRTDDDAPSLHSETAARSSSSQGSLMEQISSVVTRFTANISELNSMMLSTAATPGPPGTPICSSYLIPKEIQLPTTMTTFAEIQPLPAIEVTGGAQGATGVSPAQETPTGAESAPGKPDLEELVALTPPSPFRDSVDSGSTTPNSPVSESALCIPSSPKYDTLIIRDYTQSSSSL

rat mGluR5 = rat mGluR5 (Rattus norvegicus, UniProt P31424); format: cell-based; conditions: for effect on IP1 levels / accumulation: in the absence of QA (agonist)
rat mGluR5, sequence (P31424 21-1203): as above

[5] = tested on: 63 additional receptors and ion channels; assay: Screening in 63 additional receptors and ion channels; format: binding; conditions: 100 nM; any of 63 additional receptors and ion channels
mGluR5 [6] = conditions: 10 mg/kg, mouse brain; cited from earlier work

Row | fold increase in mGluR5 binding affinity over compound 1 (mGluR5 [4]) | inhibition of binding at other targets [5] | Compound | overall / locomotor activity at the highest tested doses (mice [1]) | locomotor activity (mice [1]) | amount of time spent in the center of the novel open-field (mice [1]) | anxiolytic effects at the highest tested doses (mice [2]) | doses giving statistically significant effects consistent with anxiolysis (mice [2]) | proportion of time spent in the light compartment (mice [3]) | number of compartment transitions (mice [3]) | effect on IP1 levels / accumulation (rat mGluR5) | effect on IP1 levels (agonist) (rat mGluR5; agonist stimulation of mGluR5) | mGluR5 receptor occupancy (mGluR5 [6])
1 | approximately 24 fold | < 13% | Cc1cccc(C#Cc2cc(F)cc(C#N)c2)n1 [Compound 7i] | no corresponding loss of locomotor activity | dose-dependently increased | dose-dependently increased | loss of anxiolytic effects | 0.3 mg/kg | dose-dependently increased | dose-dependently increased | potently decreased IP1 levels from baseline; also recorded: dose-dependent inverse agonism |  | 
2 |  |  | N[C@@H](Cn1oc(=O)[nH]c1=O)C(=O)O [QA, quisqualic acid] |  |  |  |  |  |  |  |  | dose-dependently increased IP1 levels; also recorded: increased IP1 accumulation | 
3 |  |  | N#Cc1cc(F)cc(C#Cc2cccc(C#N)n2)c1 [Compound 7j] | depression in overall activity | dose-dependently increased | dose-dependently increased | loss of anxiolytic effects | 0.1 to 0.3 mg/kg | dose-dependently increased | dose-dependently increased | potently decreased IP1 levels from baseline; also recorded: dose-dependent inverse agonism |  | 
4 |  |  | Cc1nc(C#Cc2cccnc2)cs1 [Compound 2, 3-((2-methyl-1,3-thiazol-4-yl)ethynyl)pyridine, reference compound] |  | dose-dependently increased | dose-dependently increased |  | 10 mg/kg | dose-dependently increased | dose-dependently increased | potently decreased IP1 levels from baseline; also recorded: dose-dependent inverse agonism |  | 
5 |  |  | Cc1cccc(C#Cc2ccccc2)n1 [Compound 1, 2-methyl-6-(phenylethynyl)pyridine, reference compound] | no corresponding loss of locomotor activity | dose-dependently increased | dose-dependently increased | loss of anxiolytic effects | 3 to 30 mg/kg | dose-dependently increased | dose-dependently increased | potently decreased IP1 levels from baseline; also recorded: dose-dependent inverse agonism |  | full
